Assays:
[1] = target: Muscarinic acetylcholine receptor M3 (Cavia porcellus) (UniProt Q8VH26); test: Antagonist activity at muscarinic M3 receptor in guinea-pig ileum; type: functional, tissue-based
Procedure, shortened: (§1)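 Antagonist mode: after 30 min incubation with test compound (10 nM–100 µM), concentration–response curve to full agonist (bethanechol or McN-A-343) repeated; pKB as molar concentration giving twofold EC50 shift, Furchgott's method; mean of 6-8 experiments.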

Oryctolagus cuniculus = species on record: Oryctolagus cuniculus; test: Intrinsic activity at muscarinic M1 receptor in electrically stimulated New Zealand rabbit vas deferens relative to McN-A-343; type: tissue-based
Procedure, shortened: (§2)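 Intrinsic activity as ratio of compound's maximal response to that of reference full agonist (McN-A-343 for vas deferens, bethanechol for atrium and ileum), from cumulative concentration–response curves; mean of 6-8 experiments.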

[2] = Antagonist activity at muscarinic M1 receptor in electrically stimulated New Zealand rabbit vas deferens; type: functional, Oryctolagus cuniculus; procedure, shortened: as §1
[3] = target: T1, Muscarinic acetylcholine receptor M1 (Homo sapiens, UniProt P11229); test: biochemical; type: cell-based, CHO
T1 sequence (P11229 whole entry): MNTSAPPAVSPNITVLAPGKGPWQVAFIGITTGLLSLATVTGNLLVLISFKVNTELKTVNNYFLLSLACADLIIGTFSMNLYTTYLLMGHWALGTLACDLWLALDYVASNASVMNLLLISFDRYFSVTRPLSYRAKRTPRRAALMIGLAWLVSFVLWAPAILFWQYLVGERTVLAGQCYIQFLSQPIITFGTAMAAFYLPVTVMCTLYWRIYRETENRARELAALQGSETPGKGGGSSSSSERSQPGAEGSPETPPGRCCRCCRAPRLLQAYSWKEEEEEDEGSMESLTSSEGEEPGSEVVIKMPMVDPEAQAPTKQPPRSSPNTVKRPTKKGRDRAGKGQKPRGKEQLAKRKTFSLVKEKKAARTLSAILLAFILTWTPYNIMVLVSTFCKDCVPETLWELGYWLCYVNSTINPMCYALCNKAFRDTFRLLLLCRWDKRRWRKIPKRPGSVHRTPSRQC

[4] = target: Muscarinic acetylcholine receptor M3 (Homo sapiens, UniProt P20309); test: Displacement of [3H]QNB from human muscarinic M3 receptor expressed in CHO cells; type: cell-based
[5] = target: Muscarinic acetylcholine receptor M3 (Cavia porcellus) (UniProt Q8VH26); test: Intrinsic activity at muscarinic M3 receptor in guinea-pig ileum relative to benthanechol; type: tissue-based; procedure, shortened: as §2
[6] = target: T2, Muscarinic acetylcholine receptor M5 (Homo sapiens, UniProt P08912); test: Displacement of [3H]QNB from human muscarinic M5 receptor expressed in CHO cells; type: cell-based
T2 sequence (P08912 whole entry): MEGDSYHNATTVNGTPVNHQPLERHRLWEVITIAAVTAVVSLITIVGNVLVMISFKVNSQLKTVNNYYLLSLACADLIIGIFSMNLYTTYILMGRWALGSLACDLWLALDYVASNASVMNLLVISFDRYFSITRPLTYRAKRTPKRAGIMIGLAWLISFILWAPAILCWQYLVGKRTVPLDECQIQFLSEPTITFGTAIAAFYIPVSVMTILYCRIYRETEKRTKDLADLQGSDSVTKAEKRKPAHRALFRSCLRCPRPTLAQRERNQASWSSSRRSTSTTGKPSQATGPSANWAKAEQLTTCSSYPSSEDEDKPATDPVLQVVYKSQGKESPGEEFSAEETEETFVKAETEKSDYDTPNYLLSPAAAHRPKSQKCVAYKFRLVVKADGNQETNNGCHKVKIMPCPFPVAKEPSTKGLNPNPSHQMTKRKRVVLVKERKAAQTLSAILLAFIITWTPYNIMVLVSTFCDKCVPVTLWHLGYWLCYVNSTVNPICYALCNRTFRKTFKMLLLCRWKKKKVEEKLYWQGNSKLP

[7] = Antagonist activity at muscarinic M2 receptor in electrically stimulated guinea-pig left atrium; type: functional, Cavia porcellus, Cardiac atrium; procedure, shortened: as §1
[8] = target: T3, Muscarinic acetylcholine receptor M4 (Homo sapiens, UniProt P08173); test: Displacement of [3H]QNB from human muscarinic M4 receptor expressed in CHO cells; type: cell-based
T3 sequence (P08173 whole entry): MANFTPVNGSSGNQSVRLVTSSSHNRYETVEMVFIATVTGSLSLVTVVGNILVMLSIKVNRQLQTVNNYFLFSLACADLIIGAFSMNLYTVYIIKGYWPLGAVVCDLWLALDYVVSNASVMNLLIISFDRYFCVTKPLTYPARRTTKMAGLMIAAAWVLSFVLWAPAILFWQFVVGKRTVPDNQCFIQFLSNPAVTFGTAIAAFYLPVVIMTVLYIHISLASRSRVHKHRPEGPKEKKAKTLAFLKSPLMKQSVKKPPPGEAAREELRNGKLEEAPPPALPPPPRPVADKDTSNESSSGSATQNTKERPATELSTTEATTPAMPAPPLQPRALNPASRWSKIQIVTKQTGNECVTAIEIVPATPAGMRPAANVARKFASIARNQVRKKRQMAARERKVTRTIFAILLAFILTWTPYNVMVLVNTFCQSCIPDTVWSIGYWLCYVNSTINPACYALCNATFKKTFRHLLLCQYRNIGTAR
Procedure, shortened: (§3)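 Membranes (10-50 µg protein) from stable CHO lines expressing human m2-m5, competed against 180 pM [3H]QNB in 50 mM Tris-HCl pH 7.4 with 1% DMSO; 120 min at 25 °C to equilibrium; nonspecific binding with 0.5 µM atropine; GF-C filtration, scintillation counting; IC50 by logistic fit, Ki via Cheng–Prusoff using saturation-derived KD (5–2500 pM [3H]QNB).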

Cavia porcellus = species on record: Cavia porcellus; test: Intrinsic activity at muscarinic M2 receptor in electrically stimulated guinea-pig left atrium relative to benthanechol; type: tissue-based; conditions: Cardiac atrium; procedure, shortened: as §2
[9] = target: T4, Muscarinic acetylcholine receptor M2 (Homo sapiens, UniProt P08172); test: Displacement of [3H]QNB from human muscarinic M2 receptor expressed in CHO cells; type: cell-based; procedure, shortened: as §3
T4 sequence (P08172 whole entry): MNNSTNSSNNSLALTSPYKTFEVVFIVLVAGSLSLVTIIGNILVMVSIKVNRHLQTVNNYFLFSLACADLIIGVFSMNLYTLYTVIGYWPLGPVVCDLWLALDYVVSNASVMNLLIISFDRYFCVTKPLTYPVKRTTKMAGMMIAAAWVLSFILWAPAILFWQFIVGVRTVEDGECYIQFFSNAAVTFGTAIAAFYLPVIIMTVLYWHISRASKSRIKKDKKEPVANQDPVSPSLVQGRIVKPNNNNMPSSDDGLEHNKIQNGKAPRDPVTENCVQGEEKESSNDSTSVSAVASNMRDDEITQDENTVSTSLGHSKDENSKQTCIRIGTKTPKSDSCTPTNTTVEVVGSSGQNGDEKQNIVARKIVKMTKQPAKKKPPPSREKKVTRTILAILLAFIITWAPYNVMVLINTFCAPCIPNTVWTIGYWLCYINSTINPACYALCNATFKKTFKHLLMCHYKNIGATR

Chain of Muscarinic acetylcholine receptor M3 (Cavia porcellus) (Q8VH26 1-587): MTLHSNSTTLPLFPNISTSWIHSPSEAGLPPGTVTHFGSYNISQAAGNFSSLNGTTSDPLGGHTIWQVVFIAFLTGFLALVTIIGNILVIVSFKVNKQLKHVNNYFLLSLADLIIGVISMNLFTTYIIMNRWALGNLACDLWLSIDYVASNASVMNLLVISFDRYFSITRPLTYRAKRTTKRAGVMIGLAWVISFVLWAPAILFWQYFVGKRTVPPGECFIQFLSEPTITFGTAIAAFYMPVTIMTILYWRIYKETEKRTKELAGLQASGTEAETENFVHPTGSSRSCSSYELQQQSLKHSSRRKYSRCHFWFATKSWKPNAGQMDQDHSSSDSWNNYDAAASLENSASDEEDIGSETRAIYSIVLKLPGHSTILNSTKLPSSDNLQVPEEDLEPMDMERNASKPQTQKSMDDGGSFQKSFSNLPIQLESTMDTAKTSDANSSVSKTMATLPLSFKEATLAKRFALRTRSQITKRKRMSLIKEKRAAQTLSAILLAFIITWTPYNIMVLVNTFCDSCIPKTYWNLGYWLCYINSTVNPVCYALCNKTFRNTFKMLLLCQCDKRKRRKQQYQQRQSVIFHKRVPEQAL
Chain of Muscarinic acetylcholine receptor M3 (P20309 whole entry): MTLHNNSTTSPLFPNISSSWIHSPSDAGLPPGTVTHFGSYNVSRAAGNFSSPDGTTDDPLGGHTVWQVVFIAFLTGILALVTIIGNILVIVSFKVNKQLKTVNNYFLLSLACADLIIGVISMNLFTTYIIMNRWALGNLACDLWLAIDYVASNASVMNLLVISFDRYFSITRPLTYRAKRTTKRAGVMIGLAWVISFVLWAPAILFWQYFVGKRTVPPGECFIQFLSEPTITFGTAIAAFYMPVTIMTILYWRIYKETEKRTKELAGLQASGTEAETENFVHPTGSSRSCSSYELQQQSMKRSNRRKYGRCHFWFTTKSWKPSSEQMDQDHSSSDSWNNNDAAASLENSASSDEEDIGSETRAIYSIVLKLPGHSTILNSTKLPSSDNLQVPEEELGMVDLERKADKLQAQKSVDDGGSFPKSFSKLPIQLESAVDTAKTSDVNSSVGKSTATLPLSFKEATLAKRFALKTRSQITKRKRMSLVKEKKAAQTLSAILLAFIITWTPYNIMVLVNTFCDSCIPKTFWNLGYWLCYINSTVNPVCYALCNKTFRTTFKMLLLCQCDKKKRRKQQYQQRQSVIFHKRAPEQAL

C[N+]1(CC#CCOc2cc(-c3ccccc3)on2)CCCC1.[I-]
pKb [1]: 5.53 | Intrinsic activity (Oryctolagus cuniculus): 0 | pKb [2]: 6.88 | Ki [3]: 3.38 µM | Ki [4]: 1.45 µM | Intrinsic activity [5]: 0 | Ki [6]: 1.84 µM | pKb [7]: 5.95 | Ki [8]: 5.99 µM | Intrinsic activity (Cavia porcellus): 0 | Ki [9]: > 10 µM

Source: ChEMBL document CHEMBL1137537, “Novel oxotremorine-related heterocyclic derivatives: Synthesis and in vitro pharmacology at the muscarinic receptor subtypes” (Bioorg Med Chem, 2007)
